Assay results taken from ChEMBL document CHEMBL1221342, “Synthesis and in vitro antitumor activity of new 4,5-dihydropyrazole derivatives” (Bioorg Med Chem, 2010).

Test system: not listed separately
Assay: Inhibition of tubulin polymerization
Conditions: not given
Procedure, shortened: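 Tubulin (3 mg/mL HTS) in G-PEM buffer plus 5% glycerol, prepared at 4 °C, incubated at 37 °C with or without compound. Polymerization followed by A340 over 60 min. Polymer taken as the AUC, with untreated control AUC set to 100%. IC50 derived by non-linear regression.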

Compound | IC50 [µM]
COc1cc(C2CC(c3ccc(C)cc3)=NN2C(=O)CO)cc(OC)c1OC (centres undefined) | 7.72
CCN(CC)c1ccc(C2=NN(C(=O)CO)C(c3cc(OC)c(OC)c(OC)c3)C2)cc1 (centres undefined) | 6.14
COc1cc(C2CC(c3ccc(C)cc3)=NN2)cc(OC)c1OC (centres undefined) | > 10
CCN(CC)c1ccc(C2=NNC(c3cc(OC)c(OC)c(OC)c3)C2)cc1 (centres undefined) | > 10
COc1cc(C2CC(c3ccc(C)cc3)=NN2C(C)=O)cc(OC)c1OC (centres undefined) | > 10
COc1cc(C2CC(c3cccc(N)c3)=NN2C(C)=O)cc(OC)c1OC (centres undefined) | > 10
COc1cc(C2CC(c3ccc(N)cc3)=NN2C(C)=O)cc(OC)c1OC (centres undefined) | 10

Test system: NCI-H460
Assay: Cytotoxicity against human NCI-H460 cells after 72 hrs by SRB assay
Format: functional, cell-based
Conditions: NCI-H460, 72 h
Procedure, shortened: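 NCI-H460 (ATCC) cells seeded in 96-well plates in growth medium. Scalar drug concentrations added 24 h after plating, then 72 h exposure. Surviving cells stained with sulforhodamine B, OD read at 570 nm. IC50 (50% growth inhibition) fitted from dose–response curves. Mean ± SE of at least three independent experiments.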

Compound | IC50 [µM]
COc1cc(C2=NN(C(=O)COC(C)=O)C(c3cc(OC)c(OC)c(OC)c3)C2)ccc1O (centres undefined) | 4.5
COc1cc(C2CC(c3ccc(C)cc3)=NN2C(=O)CO)cc(OC)c1OC (centres undefined) | 0.69
COc1cc(C2CC(c3cccc(Br)c3)=NN2C(=O)CO)cc(OC)c1OC (centres undefined) | 1.1
COc1cc(C2CC(c3ccc(N(C)C)cc3)=NN2C(=O)CO)cc(OC)c1OC (centres undefined) | 1.3
CCN(CC)c1ccc(C2=NN(C(=O)CO)C(c3cc(OC)c(OC)c(OC)c3)C2)cc1 (centres undefined) | 0.95
COc1cc(C2=NN(C(=O)CO)C(c3cc(OC)c(OC)c(OC)c3)C2)ccc1O (centres undefined) | 1.85
COc1cc(C2=NNC(c3cccc(O)c3)C2)cc(OC)c1OC (centres undefined) | > 20
COc1cccc(C2CC(c3cc(OC)c(OC)c(OC)c3)=NN2)c1 (centres undefined) | 11.6
COc1cc(C2CC(c3ccc(C)cc3)=NN2)cc(OC)c1OC (centres undefined) | > 20
COc1cc(C2CC(c3ccc(F)cc3)=NN2)cc(OC)c1OC (centres undefined) | > 20
COc1cc(C2CC(c3cccc(Br)c3)=NN2)cc(OC)c1OC (centres undefined) | > 20
COc1cc(C2CC(c3ccc(Br)cc3)=NN2)cc(OC)c1OC (centres undefined) | > 20
COc1cc(C2CC(c3cccc(O)c3)=NN2)cc(OC)c1OC (centres undefined) | > 20
COc1cccc(C2=NNC(c3cc(OC)c(OC)c(OC)c3)C2)c1 (centres undefined) | > 20
COc1ccc(C2=NNC(c3cc(OC)c(OC)c(OC)c3)C2)cc1 (centres undefined) | > 20
COc1cc(C2CC(c3ccc(SC)cc3)=NN2)cc(OC)c1OC (centres undefined) | > 20
COc1cc(C2CC(c3ccc(N(C)C)cc3)=NN2)cc(OC)c1OC (centres undefined) | > 20
CCN(CC)c1ccc(C2=NNC(c3cc(OC)c(OC)c(OC)c3)C2)cc1 (centres undefined) | > 20
COc1cc(C2=NNC(c3cc(OC)c(OC)c(OC)c3)C2)ccc1O (centres undefined) | > 20

Compound | IC50 [µM]
COc1cc(C2=NN(C(C)=O)C(c3cccc(O)c3)C2)cc(OC)c1OC (centres undefined) | > 20
COc1ccc(C2CC(c3cc(OC)c(OC)c(OC)c3)=NN2C(C)=O)cc1 (centres undefined) | > 20
COc1cc(C2=NN(C(C)=O)C(c3ccc(N(C)C)cc3)C2)cc(OC)c1OC (centres undefined) | > 20
CCN(CC)c1ccc(C2CC(c3cc(OC)c(OC)c(OC)c3)=NN2C(C)=O)cc1 (centres undefined) | 13.8
COc1cc(C2CC(c3ccc(C)cc3)=NN2C(C)=O)cc(OC)c1OC (centres undefined) | 1.3
COc1cc(C2CC(c3ccc(F)cc3)=NN2C(C)=O)cc(OC)c1OC (centres undefined) | 12
COc1cc(C2CC(c3ccc(Cl)cc3)=NN2C(C)=O)cc(OC)c1OC (centres undefined) | 11.9
COc1cc(C2CC(c3ccc(Br)cc3)=NN2C(C)=O)cc(OC)c1OC (centres undefined) | 6
COc1cccc(C2=NN(C(C)=O)C(c3cc(OC)c(OC)c(OC)c3)C2)c1 (centres undefined) | > 20
COc1ccc(C2=NN(C(C)=O)C(c3cc(OC)c(OC)c(OC)c3)C2)cc1 (centres undefined) | > 20
COc1cc(C2CC(c3ccc(SC)cc3)=NN2C(C)=O)cc(OC)c1OC (centres undefined) | 8
COc1cc(C2CC(c3cccc(N)c3)=NN2C(C)=O)cc(OC)c1OC (centres undefined) | 0.74
COc1cc(C2CC(c3ccc(N)cc3)=NN2C(C)=O)cc(OC)c1OC (centres undefined) | 2.6
COc1cc(C2CC(c3ccc(C)cc3)=NN2C(=O)COC(C)=O)cc(OC)c1OC (centres undefined) | 3.3
COc1cc(C2CC(c3cccc(Br)c3)=NN2C(=O)COC(C)=O)cc(OC)c1OC (centres undefined) | > 20
COc1cc(C2CC(c3ccc(N(C)C)cc3)=NN2C(=O)COC(C)=O)cc(OC)c1OC (centres undefined) | > 20
CCN(CC)c1ccc(C2=NN(C(=O)COC(C)=O)C(c3cc(OC)c(OC)c(OC)c3)C2)cc1 (centres undefined) | 5
COc1cccc(C2CC(c3cc(OC)c(OC)c(OC)c3)=NN2C(C)=O)c1 (centres undefined) | > 20
